Experimental data taken from ChEMBL document CHEMBL1132585, “New N-(pyridin-4-yl)-(indol-3-yl)acetamides and propanamides as antiallergic agents” (J Med Chem, 1999).
Activity calls are given as the source filed them. No cut-off for these calls is given here.

Assays:
Rattus norvegicus [1] = test: Compound was evaluated in vivo for inhibition of Ovalbumin induced rhinitis in anesthetized rats after topical administration (nasal perfusion).; format: functional, organism-based
How it was run: (§1)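 Male Brown Norway rats sensitized ip with OVA 0.5 mg/kg + Al(OH)₃ 7.5 mg/kg, used on day 20-21 under thiopental (50 mg/kg ip). Nasal cavity perfused with PBS; drug given by 30 min topical perfusion in PBS, iv 30 min or po 60 min before OVA challenge.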

Mus musculus [2] = organism: Mus musculus; test: Percent inhibition of anti-CD3 mAb stimulated interleukin-5 release from […] by 10 uM; format: functional
How it was run: (§2)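 D10.G4.1 Th-2 cells (4 × 10⁴/well) in medium without Rat T-STIM for 3.5 h, then exposed to drug at 10 µM for 30 min and stimulated with anti-CD3 mAb (final 1:100) for 16 h. IL-4 or IL-5 content of the supernatant is read against solvent control. Mean of three experiments, each run in duplicate.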

Mus musculus [3] = organism: Mus musculus; test: Percent inhibition of anti-CD3 mAb stimulated interleukin-4 release from […] by 10 uM; format: functional; how it was run: as §2
Rattus norvegicus [4] = organism: Rattus norvegicus; test: Inhibition of histamine release in rat mast cells; format: functional, cell-based
Mus musculus [5] = organism: Mus musculus; test: Percent inhibition of anti-CD3 mAb stimulated interleukin-4 release from mice splenocytes by 10 uM compound; format: functional
Mus musculus [6] = organism: Mus musculus; test: Compound was evaluated for IL 5 production inhibitio from mice splenocytes stimulated by anti-CD3 mAb; format: functional
How it was run: (§3)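 Th-2 clone D10.G4.1, restimulated with conalbumin (100 µg/mL) plus mitomycin C-treated AKR/J splenocytes as antigen-presenting cells, thawed and grown 3 days with Rat T-STIM. Cells at 4 × 10⁴/well, 3.5 h without T-STIM, drug 30 min (DMSO ≤0.1%). Stimulated with anti-CD3 mAb (final 1:100) for 16 h; IL-4 or IL-5 measured in supernatant. IC50 estimated over a concentration range.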

Mus musculus [7] = organism: Mus musculus; test: Compound was evaluated for IL 4 production inhibition from mice splenocytes stimulated by anti-CD3 mAb; format: functional; how it was run: as §3
Mus musculus [8] = organism: Mus musculus; test: Compound was evaluated for IL 5 production inhibition from mice splenocytes stimulated by anti-CD3 mAb; format: functional; how it was run: as §3
Rattus norvegicus [9] = test: Compound was evaluated in vivo for inhibition of Ovalbumin induced rhinitis in anesthetized rats 30 min after intravenous administration.; format: functional; conditions: 0.5 h, read-out: ID50 (the source's name); how it was run: as §1
Cavia porcellus [10] = test: Inhibition of Late Phase Eosinophilia in Bronchoalveolar Lavage (BAL) of Guinea Pigs 4 hr after intraperitoneal administration at a dose 5 mg/kg.; format: functional; conditions: ip
How it was run: (§4)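 Male Dunkin-Hartley guinea pigs sensitized ip with OVA 20 µg + Al(OH)₃ 20 mg on two consecutive days; 14 days later mepyramine 10 mg/kg ip given before aerosol OVA challenge (5 mg/mL nebulized). Drug given ip or by oral gavage 2 h before or 4 h after challenge.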

Rattus norvegicus [11] = test: Compound was evaluated in vivo for inhibition of Ovalbumin induced rhinitis in anesthetized rats 60 min after peroral administration.; format: functional; conditions: po, 1 h, read-out: ID50 (the source's name); how it was run: as §1
Cavia porcellus [12] = test: Inhibition of Late Phase Eosinophilia in Bronchoalveolar Lavage (BAL) of Guinea Pigs 2 hr after intraperitoneal administration at a dose of 10 mg/kg.; format: functional; conditions: ip; how it was run: as §4
Cavia porcellus [13] = test: Inhibition of Late Phase Eosinophilia in Bronchoalveolar Lavage (BAL) of Guinea Pigs 4 hr after peroral administration at a dose of 30 mg/kg.; format: functional; conditions: route oral; how it was run: as §4
Cavia porcellus [14] = test: Inhibition of Late Phase Eosinophilia in Bronchoalveolar Lavage (BAL) of Guinea Pigs 2 hr after peroral administration at a dose of 30 mg/kg.; format: functional; conditions: route oral; how it was run: as §4
Cavia porcellus [15] = organism: Cavia porcellus; test: Inhibition of Carbachol-induced contraction of guinea pig trachea by the compound at a concentration of 100 uM.; format: functional
How it was run: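 Guinea pig tracheal spirals in Tyrode solution at 37 °C, carbogen, isotonic 2 g preload. Contracted with carbachol 0.164 µM until stable; after isoprenaline relaxation and washout, carbachol re-applied and test compound added cumulatively. Relaxation calculated as a percentage at each concentration.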

Rattus norvegicus [16] = organism: Rattus norvegicus; test: Inhibition of tetraethylammonium chloride(TEA)-induced acetylcholine hyperactivity in rat tracheal segments by the compound.; format: functional; conditions: Trachea
How it was run: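 Male Wistar rat tracheal rings in Krebs-Henseleit at 37 °C, 1 g preload, isotonic. Acetylcholine cumulative curves run alone, with TEA (10 mM, 30 min), and with drug (30 min before TEA) plus TEA. Percent inhibition of hyperreactivity taken from contraction at 100 µM acetylcholine, 3-5 preparations; screening at 30 µM, and IC50 by regression from 3-4 concentrations if inhibition exceeds 50%.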

SMILES	inhibition at 10 µM (Mus musculus [2]) [%]	inhibition (Mus musculus [3])	IC50 (Rattus norvegicus [4]) [nM]	inhibition at 10 µM (Mus musculus [5]) [%]	also measured
c1ccc(CN(CC2=NCCN2)c2ccccc2)cc1 [ANTAZOLINE]	–	–	–	–	IC50 (Rattus norvegicus [1]): 1260 nM
Cc1c(CC(=O)Nc2ccncc2)c2cc(C(C)C)ccc2n1Cc1ccccc1	34	inactive	7540	–	–
CC(C)c1ccc2[nH]cc(CC(=O)Nc3ccncc3)c2c1	29	–	4920	33	–
O=C(Cc1cn(Cc2ccccc2)c2ccc(F)cc12)Nc1ccncc1	48	inactive	60	–	–
O=C(Cc1cn(Cc2ccccc2)c2ccc(Cl)cc12)Nc1ccncc1	49	–	–	39	–
O=C(CCc1cn(Cc2ccc(F)cc2)c2ccccc12)Nc1ccncc1	22	–	220	2.9	–
O=C(Cc1c[nH]c2ccc(F)cc12)Nc1ccncc1	–	inactive	> 10000	–	–
O=C(Cc1c[nH]c2ccc(Cl)cc12)Nc1ccncc1	–	inactive	4500	–	–
C[C@@H]1C[C@H]2[C@@H]3CCC4=CC(=O)C=C[C@]4(C)[C@@]3(F)[C@@H](O)C[C@]2(C)[C@@]1(O)C(=O)CO [DEXAMETHASONE]	–	–	–	–	IC50 (Mus musculus [6]): 3.5 nM; IC50 (Mus musculus [7]): 4.7 nM
COc1ccc(CCN2CCC(Nc3nc4ccccc4n3Cc3ccc(F)cc3)CC2)cc1 [ASTEMIZOLE]	74	–	6500	66	IC50 (Mus musculus [8]): 3300 nM; IC50 (Mus musculus [7]): 8000 nM
COc1ccc2[nH]cc(CC(=O)Nc3ccncc3)c2c1	–	inactive	> 10000	–	–
COc1ccc2c(c1)c(CCC(=O)Nc1ccncc1)cn2Cc1ccc(F)cc1	–	inactive	–	–	–
Cc1[nH]c2ccc(C(C)C)cc2c1CC(=O)Nc1ccncc1	–	inactive	2800	–	–
O=C(Cc1cn(-c2ccc(F)cc2)c2ccc(F)cc12)Nc1ccncc1	71	–	–	51	IC50 (Mus musculus [8]): 4560 nM; IC50 (Mus musculus [7]): 9700 nM
O=C(CCc1c[nH]c2ccc(F)cc12)Nc1ccncc1	25	inactive	2210	–	–
O=C(Cc1cn(Cc2ccc(F)cc2)c2ccccc12)Nc1ccncc1	100	–	16	63	ED50 (Rattus norvegicus [9]): 0.005 mg/kg; inhibition in vivo at 5 mg/kg (Cavia porcellus [10]): 41%; ED50 (Rattus norvegicus [11]): 0.46 mg/kg; IC50 (Rattus norvegicus [1]): 250 nM; IC50 (Mus musculus [8]): 1500 nM; inhibition in vivo at 10 mg/kg (Cavia porcellus [12]): 59%; IC50 (Mus musculus [7]): 8000 nM; inhibition in vivo at 30 mg/kg (Cavia porcellus [13]): 28%; inhibition in vivo at 30 mg/kg (Cavia porcellus [14]): 35%; inhibition at 100 µM (Cavia porcellus [15]): 36%; IC50 (Rattus norvegicus [16]): 21 nM
COc1ccc2[nH]cc(CCC(=O)Nc3ccncc3)c2c1	26	inactive	–	–	–
O=C(Cc1cn(Cc2ccc(F)cc2)c2ccc(F)cc12)Nc1ccncc1	43	inactive	–	–	–
CC(C)c1ccc2[nH]cc(CCC(=O)Nc3ccncc3)c2c1	28	inactive	3120	–	–
COc1ccc2c(c1)c(CC(=O)Nc1ccncc1)cn2Cc1ccccc1	38	–	2800	33	–
Cc1c(CC(=O)Nc2ccncc2)c2cc(Cl)ccc2n1Cc1ccc(F)cc1	26	–	–	28	–
Cc1[nH]c2ccc(F)cc2c1CC(=O)Nc1ccncc1	–	inactive	10100	–	–
COc1ccc2c(c1)c(CCC(=O)Nc1ccncc1)cn2Cc1ccccc1	–	inactive	3900	–	–

SMILES	inhibition at 10 µM (Mus musculus [2]) [%]	inhibition (Mus musculus [3])	IC50 (Rattus norvegicus [4]) [nM]	inhibition at 10 µM (Mus musculus [5]) [%]	also measured
CC(C)c1ccc2c(c1)c(CCC(=O)Nc1ccncc1)cn2Cc1ccccc1	25	inactive	6000	–	–
O=C(CCc1cn(Cc2ccccc2)c2ccc(Cl)cc12)Nc1ccncc1	–	inactive	740	–	–
O=C(Cc1cn(Cc2ccc(F)cc2)c2ccc(Cl)cc12)Nc1ccncc1	54	inactive	230	–	IC50 (Mus musculus [8]): 8800 nM; IC50 (Mus musculus [7]): > 10000 nM
O=C(CCc1c[nH]c2ccc(Cl)cc12)Nc1ccncc1	25	–	1460	26	–
Cc1[nH]c2ccc(Cl)cc2c1CC(=O)Nc1ccncc1	–	inactive	> 10000	–	–
CC(C)(C)c1ccc(C(O)CCCN2CCC(C(O)(c3ccccc3)c3ccccc3)CC2)cc1 (stereo not given) [TERFENADINE]	–	–	–	–	IC50 (Mus musculus [6]): 3960 nM; IC50 (Mus musculus [7]): 4950 nM
COc1ccc(CCN(C)CCCC(C#N)(c2ccc(OC)c(OC)c2)C(C)C)cc1OC (stereo not given) [VERAPAMIL]	–	–	–	–	IC50 (Rattus norvegicus [16]): 1300 nM
COc1ccc2c(c1)c(CC(=O)Nc1ccncc1)c(C)n2Cc1ccc(F)cc1	22	inactive	5000	–	–
O=C(CCCc1cn(Cc2ccc(F)cc2)c2ccccc12)Nc1ccncc1	42	–	510	31	–
COc1ccc(CN(CCN(C)C)c2ccccn2)cc1 [PYRILAMINE]	–	–	–	–	IC50 (Rattus norvegicus [1]): 7410 nM
O=C(CCc1cn(Cc2ccc(F)cc2)c2ccc(Cl)cc12)Nc1ccncc1	41	inactive	1300	–	–
Cc1c(CC(=O)Nc2ccncc2)c2cc(F)ccc2n1Cc1ccc(F)cc1	61	–	400	49	IC50 (Mus musculus [8]): 7870 nM; IC50 (Mus musculus [7]): 10200 nM
CC(C)c1ccc2c(c1)c(CCC(=O)Nc1ccncc1)cn2Cc1ccc(F)cc1	–	inactive	5340	–	–
COc1ccc2c(CC(=O)Nc3ccncc3)cn(Cc3ccc(F)cc3)c2c1	76	–	330	51	IC50 (Mus musculus [8]): 2280 nM; IC50 (Mus musculus [7]): 9800 nM
COc1ccc2[nH]c(C)c(CC(=O)Nc3ccncc3)c2c1	–	inactive	–	–	–
Cc1c(CC(=O)Nc2ccncc2)c2cc(C(C)C)ccc2n1Cc1ccc(F)cc1	–	inactive	6900	–	–
O=C(Cc1cn(Cc2ccc(F)cc2)c2cc(O)ccc12)Nc1ccncc1	37	–	940	29	–
O=C(CCc1cn(Cc2ccccc2)c2ccc(F)cc12)Nc1ccncc1	42	–	420	27	–
O=C(Cc1cn(-c2ccc(F)cc2)c2ccccc12)Nc1ccncc1	48	–	302	31	–
CC(C)c1ccc2c(c1)c(CC(=O)Nc1ccncc1)cn2Cc1ccc(F)cc1	23	inactive	–	–	–
Cc1c(CC(=O)Nc2ccncc2)c2cc(F)ccc2n1Cc1ccccc1	41	inactive	480	–	–
COc1ccc2c(c1)c(CC(=O)Nc1ccncc1)cn2-c1ccc(F)cc1	22	–	–	24	–
O=C(CCc1cn(Cc2ccc(F)cc2)c2ccc(F)cc12)Nc1ccncc1	37	inactive	380	–	–
